# High-throughput results (PubChem BioAssay)
# Most compounds without a hit are left out; they make up all but 6.8% or so of the library.
# ALR inh = human ALR oxidase inhibition via reduced H2O2. 290,000 tested, 3.8% active. inhibition, % (no concentration beside the values). purified ALR, DTT oxidation, H2O2 HRP-luminol luminescence. P55789. AID 485317;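 active means mean replicate inhibition above about 79%, with every replicate also reaching it, limit read from the data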
# PHOSPHO1 block = inhibitors of human PHOSPHO1 phosphatase; Q8TCT1; 290,000 tested, 1.1% active; recombinant PHOSPHO1, absorbance phosphatase assay; AID 1565; inhibition, % at 13.3 µM; in the data active means inhibition above about 60%
# Target sequence (Q8TCT1 whole entry, looked up): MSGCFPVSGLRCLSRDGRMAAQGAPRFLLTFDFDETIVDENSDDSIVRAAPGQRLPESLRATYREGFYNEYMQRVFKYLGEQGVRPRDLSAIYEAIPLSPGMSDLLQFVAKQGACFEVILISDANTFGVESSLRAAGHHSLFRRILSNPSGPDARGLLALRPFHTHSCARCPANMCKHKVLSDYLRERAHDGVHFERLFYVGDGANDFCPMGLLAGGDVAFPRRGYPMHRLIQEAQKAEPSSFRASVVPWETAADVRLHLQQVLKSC
# HSF1 activator = increases HSF-1 driven luciferase reporter signal | NIH3T3-HGL HSF-1 luciferase reporter, MG132, 8 h; 100% = twice DMSO control signal | activation, % at 9 µM | 300,000 tested, 1.7% active | AID 504408;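 active means mean replicate activation of at least 50% with a set share of replicates each reaching 50%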;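 further: 0% = median of the neutral control wells and 100% = twice that signal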
# core dimer inh = blocks dimerization of HCV core protein; TR-FRET GST/Flag-core106 dimerization, 1536-well; inhibition, % at 5 µM; 300,000 tested, 0.33% active; AID 1899;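 active means inhibition above the mean of all tested compounds plus 3 SD, set per screening campaign, cut at about 45% in these data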
#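 Assay system – GST-tagged and Flag-tagged HCV core protein residues 1-106 · Quantity – core106 proteins, GST 13.5 nM and Flag 17 nM · Benchmarks – unlabelled core106 and no-GST-core106 wells · Read-out basis – percent inhibition of core106 dimerization signal · Detection – time-resolved FRET, ex 340 nm, em 617 and 671 nm · Schedule – 4 h at 22.5 °C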
# HSF1 inh = HSF1 inhibition | activity change, negative = inhibition, % at 7.5 µM (by protocol) | NIH3T3-HGL HSE-luciferase, MG132-induced, luminescence 8 h; active compounds read low | 300,000 tested, 0.77% active;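 active means more than half of replicate wells show activity change below -50%, luminescence cut by over half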;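 further: luciferase reports HSF-1 transcriptional activity via heat shock element; 0% = median of DMSO wells and -100% = zero luminescence signal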
# AI-2 QS mod = Vibrio harveyi AI-2 quorum sensing modulation | Vibrio harveyi JMH597 AI-2 luminescence/OD600 ratio, 9 h; active compounds read low; strain lacks LuxN and CqsS sensors; 0 = neutral-control median | activity change, % at 7.5 µM | 300,000 tested, 0.4% active | AID 2094; in the data active means activity change below about -75%, passing the limit was not always enough;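 further: luminescence divided by OD600 gain over 9 h not by final OD600 alone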
# Active calls of the source: *; u = inconclusive; x = no result shown.
SMILES,ALR inh,PHOSPHO1 block,HSF1 activator,core dimer inh,HSF1 inh,AI-2 QS mod
N/N=C(\Cc1cscn1)c1ccc(O)cc1O,34,-12,-2,2,1,43
CC1(C)Cc2ccccc2-c2nnc(SCC(=O)N3CCN(c4ccccc4)CC3)n21,97*,-94,1,0,0,5
Cc1nc2sc(C(c3ccco3)N3CCN(c4ccc(F)cc4)CC3)c(O)n2n1 (stereo not given),94*,-112,-5,6,-8,23
O=C(Nc1ccccc1-c1ccccc1)c1cccc(C(F)(F)F)c1,20,1,3,2,-7,33
CC1(C)Cc2c(C#N)c(NCCO)nc(-c3ccco3)c2CO1,12,24,-58,7,-52*,13
COc1ccc(C(=O)Nc2nccs2)cc1[N+](=O)[O-],-6,-17,x,2,x,8
CC(=O)c1cn(CC(=O)Nc2c(C)cccc2C)c2ccccc12,-16,32,2,-7,-4,17
C=CCn1c(Cc2cccc3ccccc23)n[nH]c1=S,92*,-4,7,-15,-9,4
COc1cc(/C=N/NC(=O)c2ccccc2)ccc1O,100*,5,17,-5,2,2
COC(=O)N/N=C/c1cn(Cc2ccccc2Cl)c2ccccc12,0,-2,-11,9,1,16
COc1ccc2c(c1)C(C)(CCN)C(=O)N2C (stereo not given),0,x,-30,-5,-16,12
CCc1ccccc1NC(=O)c1ccc2c(O)c(S(=O)(=O)c3ccc(OC)cc3)c(=O)[nH]c2c1,5,58,3,1,4,26
CC(C)(C)OC(=O)N[C@@H](Cc1ccccc1)C(=O)NCC1CCC(C(=O)N[C@@H](CC(=O)O)C(=O)O)CC1 (stereo not given in full),7,40,-71,-2,-63*,17
Cc1c(C(=O)OCc2ccccc2)[nH]c2c1C(=O)CC(c1ccco1)C2 (stereo not given),x,6,-22,51*,-20,25
O=[N+]([O-])c1ccc(N2CCOCC2)cc1NCc1ccccc1,-11,3,x,4,x,3
COc1ccc(-n2cc(CNC3CCC(O)CC3)c(-c3cccc(F)c3)n2)cc1 (stereo not given),-7,15,-5,-2,0,34
COC(=O)COc1cc(Cl)c(C=O)cc1OC,-2,43,0,-2,5,20
COc1ccc(C(=O)COC(=O)c2cccnc2SC)cc1,1,1,68*,5,57,11
Cc1nn(-c2ccccc2)c(Cl)c1/C=N/Nc1ccc(Cl)c(C(=O)O)c1,96*,-18,-53,2,-43,66
COC(=O)[C@@H](NCc1cccc(CN[C@H](C(=O)OC)c2ccccc2)c1)c1ccccc1,1,-2,13,-6,0,21
CCOC(=O)c1c(NC(=O)CSc2nc3ccccc3o2)sc(C)c1C,3,41,144*,1,81,17
c1ccc(-c2noc(-c3cccc4ccccc34)n2)cc1,11,-24,u,2,30,15
CCCN(c1ccc(OCC)cc1)S(=O)(=O)c1ccc2c(c1)NC(=O)CO2,-25,-6,12,1,-1,8
CCCCNC(=O)c1onc(CSc2ccc(F)c(F)c2)c1C(=O)O,43,16,-5,-17,-3,6
O=C(Nc1ccccc1O)c1cccc(S(=O)(=O)Nc2ccccc2O)c1,99*,x,123*,-9,79,18
COc1cccc(NC(=O)CNC(=O)c2ccc([N+](=O)[O-])cc2)c1,-5,24,x,1,x,22
O=C(CSc1n[nH]c(=O)[nH]c1=O)Nc1ccc(SC(F)F)cc1,99*,x,x,x,x,x
Cc1cc(C)c(O)c(-c2cc(C(=O)Nc3cccnc3)[nH]n2)c1,98*,4,2,-1,1,54
COc1cc(OC)cc(C(=O)NC(=S)NNC(=O)Cc2cccs2)c1,99*,-24,-3,4,-14,59
CC1CN(S(=O)(=O)c2cccc(-c3cn4ccccc4n3)c2)CC(C)O1 (stereo not given),-9,-2,4,3,3,-7
